# Assays:
# [1] = melting temperature; fluorescence melt of hairpins on a sequencing array, two-state fit, raised by 9.35 °C to match UV melts; conditions: sodium 0.088 M
# Summary of the method: (§1)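 Hairpins were imaged by Cy3 fluorescence on a sequenced MiSeq flow cell with annealed Cy3 and quencher oligos, in 50 mM Na-HEPES pH 8.0, 25 mM NaCl, in 2.5 °C steps up to 60 °C. Bootstrapped two-state fits of normalised signals gave melting temperature and folding enthalpy. Four replicates were combined by inverse variance, and fitted temperatures were raised by 9.35 °C to match UV melts.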
# [2] = folding enthalpy; higher = less favourable; fluorescence melt of hairpins on a sequencing array, two-state fit; conditions: sodium 0.088 M
# Summary of the method: as §1
Sequence,Tm [1],folding enthalpy [2]
GATCGCGAAAGCGAAATC ((((((....)))..))),37.2 °C,-9.22 kcal/mol
CGTCCGGAAACGGGCACG ((((((....)))..))),38.9 °C,-12.4 kcal/mol
AGAAGGAAACTTCT (((((....))))),30.7 °C,-13.6 kcal/mol
GCTGACGAAAGTCTAAGC ((((((....)))..))),47.1 °C,-19.1 kcal/mol
GTTAACGGAAACGTTAGC (.(((((....))))).),42.9 °C,-21.3 kcal/mol
GCGTACGAAAGTACACGC ((((((....)))..))),52.6 °C,-19.1 kcal/mol
GCTCACGAAAGTGCTAGC ((((((....)))..))),35.8 °C,-15.6 kcal/mol
GATCCGGGGACGGATC ((((((....)))))),61.9 °C,-41.6 kcal/mol
GATCCCTCAGGGATC ((((((...)))))),65 °C,-37.2 kcal/mol
GCCCAGCGAAAGCAGTGC ((.(.((....)).).)),34.7 °C,-13.3 kcal/mol
GCGAACGAAAGTTCTCGC ((((((....)))..))),45.6 °C,-18.8 kcal/mol
GTTACTGGAAACAGTAGC (.(((((....))))).),40.3 °C,-24.2 kcal/mol
GATCGATGCTCGATC ((((((...)))))),51.8 °C,-37 kcal/mol
GTTATAGGAAACTGTAAC ((((.((....)).)))),34 °C,-27.2 kcal/mol
GGGCGCCGAAAGGCTCCC (((.(((....))).))),60.7 °C,-25.7 kcal/mol
GGGTGTACGAAAGTACCC (((..(((....)))))),53.3 °C,-23.1 kcal/mol
GCGAGCCTTCGC ((((....)))),53.9 °C,-31 kcal/mol
GGGAATCCGAAAGGACCC (((..(((....)))))),38.1 °C,-18.1 kcal/mol
GCTCTGGAAACAGAGC ((((((....)))))),62.2 °C,-37.3 kcal/mol
GACTCAGGAAACTGGGTC (((.(((....))).))),49.2 °C,-37.8 kcal/mol
GTCTGGGGAAACCTGGAC (((..((....))..))),41 °C,-23.9 kcal/mol
GCTCAGCGAAAGCATAGC (((..((....))..))),38.5 °C,-16 kcal/mol
GCGAGGCTCGC ((((...)))),52.8 °C,-28.5 kcal/mol

Sequence,Tm [1],folding enthalpy [2]
GGTTAGCGAAAGCTCACC (((.(((....))).))),49.1 °C,-26.6 kcal/mol
GACGCAGGAAACTGTGTC (((.(((....))).))),52.5 °C,-39.8 kcal/mol
GATCGTCATCACGATC ((((((....)))))),52.2 °C,-43.8 kcal/mol
GCGTATACACGC ((((....)))),53.6 °C,-22.8 kcal/mol
GATCGAGACTCGATC ((((((...)))))),52.9 °C,-37.1 kcal/mol
GCCATGCGAAAGCTTTGC ((.(.((....)).).)),36.1 °C,-11.7 kcal/mol
GCTGTAGCGAAAGCTAGC (((..(((....)))))),46.4 °C,-14 kcal/mol
GTATGAGAAATCATAC ((((((....)))))),44.4 °C,-31.4 kcal/mol
GATCGCAGGTGCGATC ((((((....)))))),68.4 °C,-39.8 kcal/mol
GGGCATCGAAAGATACCC (((.(((....))).))),49.5 °C,-31.6 kcal/mol
GATCTCGCAAGAGATC ((((((....)))))),67.3 °C,-37.5 kcal/mol
GAGTGCGCGAAAGCGCTC (((..(((....)))))),32 °C,-5.97 kcal/mol
GCGGCGCGAAAGCCCGGC ((.(.((....)).).)),59.8 °C,-14.6 kcal/mol
GCATGCCGAAAGGCTTGC (((.(((....))).))),66.2 °C,-26.9 kcal/mol
GATCACGAAAGTGGTATC ((((((....)))..))),34.1 °C,-13.5 kcal/mol
GCTCTCGAAAGAGAGAGC ((((((....)))..))),57.2 °C,-19.5 kcal/mol
GGCTGTGCGAAAGCAGCC (((..(((....)))))),57.5 °C,-27.1 kcal/mol
GCATGCGGAAACGCGTGC (((.(((....))).))),67.6 °C,-45.2 kcal/mol
GACTGCGAAAGCACAGTC ((((((....)))..))),44.5 °C,-13.2 kcal/mol
GTATTCCGAAAGGATAC (((.(((....)))))),38.9 °C,-19.7 kcal/mol
GTAACGGGAAACCGTTGC (.(((((....))))).),52 °C,-21.2 kcal/mol
GGACCCGAAAGGGCATCC ((((((....)))..))),34.2 °C,-11.7 kcal/mol
GTGGCAGGAAACTGCCGC (.(((((....))))).),61.1 °C,-18.3 kcal/mol

Sequence,Tm [1],folding enthalpy [2]
GGCTTCGAAAGAACCGCC ((((((....)))..))),47.4 °C,-21.1 kcal/mol
CGCACGGAAACGTTAGCG ((((((....)))..))),44.8 °C,-31.9 kcal/mol
GTGGGCGAAAGCCGTCAC ((((((....)))..))),36.9 °C,-13.2 kcal/mol
AAGATGAAAATCTT (((((....))))),28.4 °C,-8.93 kcal/mol
GATCCGGGAAACTGGATC (((((.(....).))))),52.1 °C,-41.7 kcal/mol
GGCGTCGAAAGACGAGCC ((((((....)))..))),54 °C,-16.7 kcal/mol
GGGTGATCGAAAGATCCC (((..(((....)))))),50.2 °C,-19 kcal/mol
GGAACCGGAAACGGTTTC (.(((((....))))).),54.5 °C,-21.3 kcal/mol
GACCCTGGAAACAGGATC ((.((((....)))).)),37.6 °C,-21.8 kcal/mol
GATCAGAAATGATC (((((....))))),41.1 °C,-22.5 kcal/mol
GTCTTTCGAAAGAAGGAC (((.(((....))).))),47.4 °C,-31.5 kcal/mol
GTAAACGAAAGTTCTTAC ((((((....)))..))),24.7 °C,-11 kcal/mol
GCCAATCGAAAGATAGGC (((.(((....))).))),52.1 °C,-35.6 kcal/mol
GATCTTTATCAAGATC ((((((....)))))),39.3 °C,-29.4 kcal/mol
GCGTCTCCACGC ((((....)))),52 °C,-21.4 kcal/mol
GTGTCCGAAAGGAGCAC ((((((....))).))),49 °C,-23.9 kcal/mol
GCTCCGCGAAAGCGTAGC (((.(((....))).))),51.8 °C,-32.6 kcal/mol
CGACGCCGGAAACGGTCG (((..(((....)))))),44.3 °C,-18.3 kcal/mol
GAGTGTGGAAACACACCC (.(((((....))))).),40.8 °C,-11.7 kcal/mol
GGGGGCGGAAACGTCCCC ((((.((....)).)))),67.4 °C,-22.5 kcal/mol
GCCTCGCGAAAGCAAGGC ((((.((....)).)))),65.1 °C,-30 kcal/mol
GGACCCCCGAAAGGGTCC (((..(((....)))))),62.1 °C,-34.8 kcal/mol
GAGACGGGAAACCGTCCC (.(((((....))))).),43.8 °C,-11.5 kcal/mol

Sequence,Tm [1],folding enthalpy [2]
GGGAGCGGAAACACTCCC (((((.(....).))))),50.8 °C,-37.7 kcal/mol
GCGACCGGAAACGGTTGC ((.((((....)))).)),64.6 °C,-41.1 kcal/mol
GATCTTGGAAACGAGATC (((((.(....).))))),44.2 °C,-36.7 kcal/mol
GCTCGGTCGAAAGACAGC (((..(((....)))))),41.2 °C,-12.3 kcal/mol
GATCTTGTTTAAGATC ((((((....)))))),45.8 °C,-32.1 kcal/mol
GATCGACGAAAGTCTATC (((.(((....))).))),37.1 °C,-26.8 kcal/mol
GACACCGAAAGGTAGTC ((((((....))).))),50.1 °C,-22.5 kcal/mol
GATTGACGAAAGTCTATC (((.(((....))).))),46.1 °C,-26.2 kcal/mol
GATCGGCAACCCGATC ((((((....)))))),54.4 °C,-38.5 kcal/mol
GGATCCGAAAGGACTTCC ((((((....)))..))),37.5 °C,-19.5 kcal/mol
GGACCCGGAAACGGACCC ((..(((....)))..)),32.7 °C,-13.8 kcal/mol
GCCCCGCGAAAGCGCGGC (((.(((....))).))),64.4 °C,-17.4 kcal/mol
GATCTGGATACAGATC ((((((....)))))),56.7 °C,-34 kcal/mol
GATCAAAGTTTGATC ((((((...)))))),42.7 °C,-27.1 kcal/mol
GAGTGCGAAAGCATTCTC ((((((....)))..))),52.3 °C,-21.5 kcal/mol
GATCGGACGTCCGATC ((((((....)))))),62.7 °C,-47.5 kcal/mol
GATCGGTATCCCGATC ((((((....)))))),57.3 °C,-34.5 kcal/mol
GCCAAGCGAAAGCTAGGC (((.(((....))).))),60.4 °C,-40.1 kcal/mol
GGACAGACGAAAGTCTCC (((..(((....)))))),30.4 °C,-10.2 kcal/mol
GATCCTGATTAGGATC ((((((....)))))),51.3 °C,-40.4 kcal/mol
GGCGCCGGAAACAGCGCC (((((.(....).))))),65.2 °C,-34.8 kcal/mol
GATCGCTGGCGCGATC ((((((....)))))),65.9 °C,-35.7 kcal/mol
GTGCCAGGAAACCAGCAC ((((..(....)..)))),41.5 °C,-28.8 kcal/mol

# — the array DNA melting data of Ke et al. (doi:10.1101/2024.01.08.574731)
